We go through 14 molecules from PubChem BioAssay.

Test [1] in a line: inhibitors of TNFa-induced NFkB p65 translocation, primary screen, imaging, HUVEC, MLSMR starter and 10KST1 sets (AID 438;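 active means inhibition above 20% together with a positive visual image hit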;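 further: compound added about 3h40 before a 20 min TNFalpha stimulation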;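 on inhibition: signal is the nuclear over cytoplasmic p65 intensity ratio per well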). The conditions noted are these: HUVEC TNFa-induced p65 nuclear translocation; cell count: measured here: nuclei count (cytotoxicity indicator), at 2.08 µM; inhibition: at 2 µM, stronger effect = higher value, 0% TNFa-plus-vehicle, 100% no-TNFa wells.
Test [2] in a line: reduction of polyQ htt aggregates in cells – imaging, exon1htt(103Q)mCFP cells, high-content imaging, primary screen (AID 483;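 active means visual image review flags a hit and inhibition of aggregation exceeds 20%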;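 further: compound exposure lasted 3 days before fixation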;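 on nuclei count: percent of the per-plate median nuclei count of sample wells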). The settings on record: exon1htt(103Q)mCFP cell line, aggregate imaging, at 2 µM; inhibition of aggregation: stronger effect = higher value; nuclei count: measured here: cell count, toxicity.
Test [3] is described as follows: endothelial E-selectin expression blockers – imaging, HUVEC, immunofluorescence, MLSMR starter and 10KST1 sets, primary screen (AID 487;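 active means visually confirmed hit in the image check and inhibition above 20%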;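 on inhibition: signal is fraction of cell area covered by stained E-selectin grains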;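 on nuclei count: 100% = median nuclei count of all wells on the same plate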). The conditions noted are these: HUVEC TNFalpha-induced E-selectin immunofluorescence imaging, at 2 µM; inhibition: stronger effect = higher value; nuclei count: measured here: cell number, toxicity.
Test [4] has as its target Voltage-gated potassium channel subunit beta-2 (Rattus norvegicus) (UniProt P62483). The test can be described thus: inhibitors of rat Kvbeta2 reductase activity – biochemical, NADPH fluorescence, primary screen (AID 622;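 active means fluorescence slope higher than the sample average by over 3 SD, cut at about -0.22 in these data, passing the limit was not always enough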;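 further: slope of raw intensity against log time taken from 70 to 1610 s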). The conditions noted are these: recombinant KvBeta, 4-cyanobenzaldehyde reduction, at 10 µM, stronger effect = higher value.
Test [5] has the same target. The test can be described thus: enhancers of rat Kvbeta2 NADPH turnover – biochemical, NADPH fluorescence, primary screen (AID 623;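 active means NADPH fluorescence slope more negative than the mean of all samples by about 3 SD, 99.7% confidence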;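 further: fluorescence intensity change per second fitted from 20 to 320 s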). The conditions noted are these: Recombinant KvBeta, NADPH fluorescence decrease slope, 10 min; at 10 µM; stronger effect = lower value.
Test [6] addresses Muscarinic acetylcholine receptor M4 (Homo sapiens) (UniProt P08173). Nature of the test: M4-linked GIRK flux change, two-sided – cell-based, HEK293 M4/GIRK, thallium flux, BTC-AM, M4 allosteric agonist project, primary screen (AID 625;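 active means fluorescence slope after compound addition differing from the mean of all tested samples at 99.7% confidence, mostly higher but some lower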;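 further: thallium influx through GIRK channels coupled to M4 in HEK293 cells with BTC-AM dye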). The conditions noted are these: at 10 µM, actives lie on both sides. The gist of the method: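 Material: M4/GIRK1/GIRK2 stable HEK293 cell line. Medium: pH 7.3 thallium assay buffer. Dosing: single compound concentration, 10 µM final. Schedule: 1 h dye loading, 2 min kinetic read. Measured by: kinetic fluorescence with BTC-AM dye. Read-out: post-addition slope, 15–24 s, of baseline-normalized fluorescence. Benchmarks: carbachol and DMSO controls.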

Test [7] is described as follows: blockers of RIG-like receptor reporter activation – cell-based, Sendai virus stimulus, luciferase, 10K MLSCN set, TLR/RLR signaling modifier project, primary screen (AID 602276).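 Further: firefly luciferase from ISG56 promoter only with Renilla not read in this screen; 0% = Sendai virus plus DMSO and 100% = medium plus DMSO without virus.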 The conditions noted are these: HEK293 RL24 IRF3 luciferase reporter, at 10 µM, stronger effect = higher value. (In general: A reporter such as luciferase makes a cellular process visible.)
Test [8] in a line: TLR3 IRF3 reporter activation blockers – cell-based, poly I:C stimulus, luciferase, 10K MLSCN set, primary screen (AID 602277;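 active means inhibition of the reporter signal at or above 50%; inactive means inhibition below 50%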). The conditions noted are these: HEK293-TLR3 RL24 IRF3 luciferase reporter, at 10 µM, stronger effect = higher value.

Calls of active or inactive are those of the source.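 How the source made its calls, unless noted: active means inhibition at or above 50% at 10 µM; inactive means inhibition below 50%.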

Muscarinic acetylcholine receptor M4 (Homo sapiens), sequence (P08173 whole entry, looked up): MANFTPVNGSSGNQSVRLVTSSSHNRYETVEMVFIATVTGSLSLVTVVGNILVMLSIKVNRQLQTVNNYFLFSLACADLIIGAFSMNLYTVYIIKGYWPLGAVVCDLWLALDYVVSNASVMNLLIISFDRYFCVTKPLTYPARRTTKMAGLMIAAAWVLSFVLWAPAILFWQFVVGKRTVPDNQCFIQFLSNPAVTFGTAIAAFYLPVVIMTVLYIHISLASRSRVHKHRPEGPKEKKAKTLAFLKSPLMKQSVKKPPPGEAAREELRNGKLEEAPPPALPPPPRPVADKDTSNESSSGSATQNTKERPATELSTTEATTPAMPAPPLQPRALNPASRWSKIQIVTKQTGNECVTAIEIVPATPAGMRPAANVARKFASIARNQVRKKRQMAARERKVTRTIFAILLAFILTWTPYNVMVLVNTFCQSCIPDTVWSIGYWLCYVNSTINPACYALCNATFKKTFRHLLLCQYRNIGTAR
Voltage-gated potassium channel subunit beta-2 (Rattus norvegicus), sequence (P62483 whole entry, looked up): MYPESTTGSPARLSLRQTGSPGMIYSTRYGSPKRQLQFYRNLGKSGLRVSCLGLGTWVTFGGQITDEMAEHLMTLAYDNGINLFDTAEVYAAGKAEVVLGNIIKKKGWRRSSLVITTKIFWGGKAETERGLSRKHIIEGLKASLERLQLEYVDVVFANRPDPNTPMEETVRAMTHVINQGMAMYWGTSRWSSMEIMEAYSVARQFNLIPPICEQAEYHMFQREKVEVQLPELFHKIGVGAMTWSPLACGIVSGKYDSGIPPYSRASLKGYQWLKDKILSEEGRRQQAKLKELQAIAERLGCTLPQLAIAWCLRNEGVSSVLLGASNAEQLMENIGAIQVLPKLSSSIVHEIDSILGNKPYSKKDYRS

For the molecule `O=C(Nc1ccc(F)cc1)c1cccc2c1C(=O)N(Cc1ccccn1)C2`, the cell count in test [1] turned out to be 811. Also, the inhibition (commonly the relative decrease from the control value, in per cent) in test [1] is 2.1% (inactive); in test [3], -108% (inactive); in test [7] it was 0.0917% (inactive); in test [8], -22.2% (inactive). Further, the inhibition of aggregation in test [2] was 4.1% (inactive). In addition, the figures for the nuclei count in test [2] and in test [3] were 98.1% and 126%, respectively. Besides, the fluorescence slope in test [4] is -0.576 (inactive); in test [6], 0.00591 (inactive). Further, in test [5], the NADPH fluorescence slope is -3e-05 (inactive).
`CCOc1ccc2cc(C#N)c(SCC(=O)N3CCOCC3)nc2c1`: the cell count in test [1] came to 386. Further, the inhibition in test [1] was 1% (inactive); in test [3], -46.6% (inactive); in test [7] it was -22.4% (inactive); in test [8] it was -67% (inactive). The inhibition of aggregation in test [2] is 11.7% (inactive). The nuclei count in test [2] was 97.9%; in test [3], 90.7%. Moreover, the fluorescence slope was -0.487 (inactive) in test [4] and 0.00448 (inactive) in test [6]. Moreover, the NADPH fluorescence slope in test [5] was -2.5e-05 (inactive).
For the molecule `O=C(NC1(C(F)(F)F)NC(=O)N(Cc2ccco2)C1=O)c1cccnc1` (centres undefined), in test [1], the cell count came out at 495. Besides, the inhibition in test [1] was 1.8% (inactive); in test [3], -26.5% (inactive); in test [7], 9.43% (inactive); in test [8] it was 12.8% (inactive). In addition, the inhibition of aggregation in test [2] is 1.2% (inactive). Besides, the nuclei count in test [2] amounted to 104%; in test [3], 122%. Moreover, the fluorescence slope was -0.461 (inactive) in test [4] and 0.00405 (inactive) in test [6]. Also, the NADPH fluorescence slope in test [5] is -8.5e-05 (inactive).
Turning to `O=C(Nc1ncnc2sc3c(c12)CCCCC3)c1ccco1`, in test [1], the cell count worked out at 260. Moreover, the inhibition in test [1] is -7% (inactive); in test [3] it was 62.2% (inactive); in test [7], 21.8% (inactive); in test [8] it was 22.6% (inactive). For the same molecule, the inhibition of aggregation in test [2] was 32.4% (active). In addition, the nuclei count in test [2] amounted to 85.3%; in test [3] it was 65.2%. In addition, the fluorescence slope is -0.542 (inactive) in test [4] and 0.0064 (inactive) in test [6]. Besides, in test [5], the NADPH fluorescence slope is -1.4e-05 (inactive).
For `COc1ccccc1-c1ccc(Nc2cccc(C(C)=O)c2)nn1`, in test [1], the cell count amounted to 319. The inhibition in test [1] was -11.3% (inactive); in test [3], 0.3% (inactive); in test [7], 12.1% (inactive); in test [8], -36.2% (inactive). Besides, the inhibition of aggregation in test [2] was -0.2% (inactive). The results for the nuclei count in test [2] and in test [3] were 74.7% and 103%, respectively. Further, the fluorescence slope in test [4] is -0.576 (inactive); in test [6], 0.00562 (inactive). In addition, the NADPH fluorescence slope in test [5] is -6e-05 (inactive).
For the molecule `Cc1ccc(NC2=NC(c3ccccc3)n3c(nc(C)cc3=O)N2)cc1` (centres undefined), the cell count in test [1] was 568. For the same molecule, the inhibition in test [1] was -5.6% (inactive); in test [3], -13% (inactive); in test [7] it was 14.2% (inactive); in test [8], 19.7% (inactive). The inhibition of aggregation in test [2] was -4.2% (inactive). In addition, the nuclei count in test [2] worked out at 89.6%; in test [3] it was 90.9%. Also, the figures for the fluorescence slope in test [4] and in test [6] were -0.529 (inactive) and 0.00472 (inactive), respectively. Further, in test [5], the NADPH fluorescence slope is 3.4e-05 (inactive).
`c1ccc(-c2csc(N3CCCCCC3)n2)cc1`: in test [1], the cell count stood at 403. The inhibition is 7.3% (inactive) in test [1], -77.2% (inactive) in test [3], -82.9% (inactive) in test [7] and -160% (inactive) in test [8]. Moreover, the inhibition of aggregation in test [2] was -6.8% (inactive). The nuclei count in test [2] stood at 112%; in test [3], 110%. Moreover, the fluorescence slope in test [4] was -0.551 (inactive); in test [6], 0.0048 (inactive). Moreover, the NADPH fluorescence slope in test [5] is 9.4e-06 (inactive).
Consider `Clc1ccc(Cc2nn3c(-c4ccncc4)nnc3s2)cc1`, for which the cell count in test [1] worked out at 322. For the same molecule, the inhibition in test [1] is -5.1% (inactive); in test [3] it was -102% (inactive); in test [7] it was -1.37% (inactive); in test [8] it was -9.67% (inactive). Further, the inhibition of aggregation in test [2] is 5.5% (inactive). For the same molecule, the figures for the nuclei count in test [2] and in test [3] were 83.3% and 110%, respectively. For the same molecule, the fluorescence slope in test [4] is -0.523 (inactive); in test [6] it was 0.00382 (inactive). The NADPH fluorescence slope in test [5] was -0.000147 (inactive).
As to `CCOC(=O)c1ccc(NC(=O)NC(C)C2CCCO2)cc1` (centres undefined), the cell count in test [1] amounted to 352. The inhibition in test [1] is -12.3% (inactive); in test [3], -94.9% (inactive); in test [7], -13% (inactive); in test [8], 98.6% (active). The inhibition of aggregation in test [2] is -23.9% (inactive). Moreover, the nuclei count in test [2] worked out at 101%; in test [3] it was 86.6%. For the same molecule, the fluorescence slope was -0.462 (inactive) in test [4] and 0.00652 (inactive) in test [6]. Further, the NADPH fluorescence slope in test [5] was 2e-05 (inactive).
In the case of `COc1ccccc1NC1=NC2(CCCC2)N=C(N)N1`, the cell count in test [1] is 313. The inhibition was -9.5% (inactive) in test [1], 18% (inactive) in test [3], 7.65% (inactive) in test [7] and 19.3% (inactive) in test [8]. The inhibition of aggregation in test [2] was -26.7% (inactive). Further, the nuclei count was 115% in test [2] and 124% in test [3]. The fluorescence slope in test [4] is -0.569 (inactive); in test [6] it was 0.00551 (inactive). In addition, the NADPH fluorescence slope in test [5] is -6.5e-06 (inactive).
In the case of `O=C(c1cc2ccccc2oc1=O)N1CCSC1c1ccco1` (centres undefined), in test [1], the cell count is 310. Moreover, the inhibition was 5.3% (inactive) in test [1], -24.5% (inactive) in test [3], 12.5% (inactive) in test [7] and 22% (inactive) in test [8]. Also, the inhibition of aggregation in test [2] is 3.2% (inactive). The nuclei count worked out at 102% in test [2] and 112% in test [3]. In addition, the fluorescence slope in test [4] is -0.398 (inactive); in test [6], 0.00556 (inactive). Also, in test [5], the NADPH fluorescence slope was -9.8e-05 (inactive).
With `N#Cc1cnc(SCC(=O)Nc2ccccc2C(F)(F)F)nc1N`, the cell count in test [1] amounted to 743. The inhibition in test [1] was 2.2% (inactive); in test [3] it was -205% (inactive); in test [7] it was 14% (inactive); in test [8], 22.7% (inactive). Besides, the inhibition of aggregation in test [2] was 15.1% (inactive). The nuclei count in test [2] came out at 102%; in test [3] it was 121%. In addition, the fluorescence slope in test [4] was -0.371 (inactive); in test [6], 0.00496 (inactive). The NADPH fluorescence slope in test [5] was 5.4e-05 (inactive).
For the molecule `O=C1c2ccccc2C(=O)N1OCc1ccccc1`, the cell count in test [1] amounted to 457. Also, the inhibition in test [1] was -6% (inactive); in test [3] it was -71.8% (inactive); in test [7], 16.6% (inactive); in test [8], 21.5% (inactive). Besides, in test [2], the inhibition of aggregation was 13.7% (inactive). In addition, the figures for the nuclei count in test [2] and in test [3] were 80.1% and 126%, respectively. Also, the fluorescence slope in test [4] was -0.608 (inactive); in test [6], 0.00373 (inactive). Also, in test [5], the NADPH fluorescence slope was -3.7e-05 (inactive).
As for `COc1ccccc1N(CC(=O)NCc1ccccc1)S(C)(=O)=O`, the cell count in test [1] was 665. In addition, the inhibition is -8.2% (inactive) in test [1], -67.8% (inactive) in test [3], -3.25% (inactive) in test [7] and 14% (inactive) in test [8]. In test [2], the inhibition of aggregation is 6.6% (inactive). For the same molecule, the results for the nuclei count in test [2] and in test [3] were 106% and 114%, respectively. Further, the fluorescence slope was -0.28 (inactive) in test [4] and 0.00584 (inactive) in test [6]. Moreover, in test [5], the NADPH fluorescence slope is -4.1e-05 (inactive).
